Activity calls are given as the source filed them.
How the values were obtained:
[1] = target: T1, Opioid receptors; delta & kappa (Homo sapiens) (UniProt P41145+P41143); assay: Agonist activity at human delta-kappa opioid receptor expressed in HEK293 cells assessed as induction of intracellular calcium release by FLIPR assay; type: functional, cell-based
How it was run: (§1)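 HEK293 cells stably carrying chimeric Δ6-Gαqi-myr, transiently transfected with one or two opioid receptor cDNAs (200 ng/20000 cells, Lipofectamine 2000). Cells were reseeded at 24 h and assayed 48 h post-transfection with a FLIPR Ca2+ kit. Fluorescence was read for 90 s after ligand addition to build concentration-response curves; mean ± SEM, n = 3−5.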

[2] = target: Mu-type opioid receptor (Homo sapiens) (UniProt P35372); assay: Agonist activity at human mu opioid receptor expressed in HEK293 cells assessed as induction of intracellular calcium release by FLIPR assay; type: functional, cell-based; how it was run: as §1
Chain of Mu-type opioid receptor (Homo sapiens) (P35372 whole entry): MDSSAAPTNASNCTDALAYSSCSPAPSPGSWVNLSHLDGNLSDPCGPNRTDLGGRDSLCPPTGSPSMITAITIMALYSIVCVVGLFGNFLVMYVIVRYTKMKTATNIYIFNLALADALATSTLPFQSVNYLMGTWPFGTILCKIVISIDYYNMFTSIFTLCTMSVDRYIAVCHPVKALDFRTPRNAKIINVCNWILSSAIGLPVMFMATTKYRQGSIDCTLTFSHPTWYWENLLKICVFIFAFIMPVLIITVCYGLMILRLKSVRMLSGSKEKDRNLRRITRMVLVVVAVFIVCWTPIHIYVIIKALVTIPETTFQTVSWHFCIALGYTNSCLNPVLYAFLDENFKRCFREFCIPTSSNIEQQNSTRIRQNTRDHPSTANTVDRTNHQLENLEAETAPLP

[3] = test system: Mus musculus; assay: Antinociceptive effect in intrathecally dosed ICR-CD1 mouse assessed as peak time for antinociceptive effect by tail flick test; type: functional
How it was run: (§2)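 Peak time in the mouse tail-flick test was set by measuring antinociception at 5, 10, 20, 30 and 60 min after dosing; latency cutoff 10 s; response expressed as %MPE.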

[4] = target: Kappa-type opioid receptor (Homo sapiens) (UniProt P41145); assay: Agonist activity at human kappa opioid receptor expressed in HEK293 cells assessed as induction of intracellular calcium release by FLIPR assay; type: functional, cell-based; how it was run: as §1
Chain of Kappa-type opioid receptor (Homo sapiens) (P41145 whole entry): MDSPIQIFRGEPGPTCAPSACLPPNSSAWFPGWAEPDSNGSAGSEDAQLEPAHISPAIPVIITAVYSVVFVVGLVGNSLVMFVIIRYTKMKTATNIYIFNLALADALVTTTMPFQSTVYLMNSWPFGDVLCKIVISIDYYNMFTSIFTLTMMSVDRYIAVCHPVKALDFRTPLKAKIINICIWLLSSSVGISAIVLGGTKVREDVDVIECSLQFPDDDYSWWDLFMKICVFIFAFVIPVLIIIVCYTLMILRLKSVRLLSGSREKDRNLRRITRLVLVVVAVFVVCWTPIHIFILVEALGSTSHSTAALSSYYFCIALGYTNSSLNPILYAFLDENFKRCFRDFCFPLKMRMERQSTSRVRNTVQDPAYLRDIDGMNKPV

[5] = target: Opioid receptors; mu & delta (Homo sapiens) (UniProt P41143+P35372); assay: Agonist activity at human mu-delta opioid receptor expressed in HEK293 cells assessed as induction of intracellular calcium release by FLIPR assay; type: functional, cell-based; how it was run: as §1
Chain of Opioid receptors; mu & delta (Homo sapiens) (P35372 whole entry, looked up): as the sequence (P35372 whole entry) above
Chain of Opioid receptors; mu & delta (Homo sapiens) (P41143 whole entry, looked up): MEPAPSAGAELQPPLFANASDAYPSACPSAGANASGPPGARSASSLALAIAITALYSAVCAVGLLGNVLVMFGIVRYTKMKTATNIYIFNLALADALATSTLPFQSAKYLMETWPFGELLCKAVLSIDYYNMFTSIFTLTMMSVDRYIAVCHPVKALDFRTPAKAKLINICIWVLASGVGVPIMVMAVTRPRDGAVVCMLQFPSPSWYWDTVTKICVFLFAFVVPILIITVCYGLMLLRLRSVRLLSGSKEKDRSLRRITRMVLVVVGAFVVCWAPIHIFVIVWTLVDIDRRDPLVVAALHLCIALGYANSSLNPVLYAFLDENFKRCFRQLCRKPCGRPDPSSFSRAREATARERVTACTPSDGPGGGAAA

[6] = test system: Mus musculus; assay: Antinociceptive effect in intracerebroventricularly dosed ICR-CD1 mouse by tail flick test; type: functional
How it was run: (§3)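 Male ICR-CD1 mice, 17−25 g. Tail-flick latency was taken before dosing and at the compound's peak time, with a 10 s cutoff. Response was expressed as %MPE = (test − control)/(10 − control) × 100. Three groups of 8−10 mice per dose-response curve, each mouse used once. ED50 with 95% CI came from nonlinear regression.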

[7] = target: Delta-type opioid receptor (Homo sapiens) (UniProt P41143); assay: Agonist activity at human delta opioid receptor expressed in HEK293 cells assessed as induction of intracellular calcium release by FLIPR assay; type: functional, cell-based; how it was run: as §1
Chain of Delta-type opioid receptor (Homo sapiens) (P41143 whole entry): as the sequence (P41143 whole entry, looked up) above

[8] = test system: Mus musculus; assay: Antinociceptive effect in intrathecally dosed ICR-CD1 mouse by tail flick test; type: functional; how it was run: as §3
[9] = target: T2, Opioid receptors; mu & kappa (Homo sapiens) (UniProt P41145+P35372); assay: Agonist activity at human mu-kappa opioid receptor expressed in HEK293 cells assessed as induction of intracellular calcium release by FLIPR assay; type: functional, cell-based; how it was run: as §1
T2 sequence (P35372 whole entry, looked up): as the sequence (P35372 whole entry) above
T2 sequence (P41145 whole entry, looked up): as the sequence (P41145 whole entry) above

[10] = test system: Mus musculus; assay: Antinociceptive effect in intrathecally dosed ICR-CD1 mouse assessed as drug tolerance development measured after 25 hrs by tail flick test; type: functional, organism-based
How it was run: (§4)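 Acute tolerance: the highest (ED80−90) dose of the day-1 dose-response curve was given again 24 h later to the same mice in the tail-flick test. No significant difference between days was scored as no tolerance.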

[11] = test system: Mus musculus; assay: Antinociceptive effect in intracerebroventricularly dosed ICR-CD1 mouse assessed as drug tolerance development measured after 25 hrs by tail flick test; type: functional, organism-based; how it was run: as §4
[12] = test system: Mus musculus; assay: Antinociceptive effect in intracerebroventricularly dosed ICR-CD1 mouse assessed as peak time for antinociceptive effect by tail flick test; type: functional; how it was run: as §2
[13] = test system: Mus musculus; assay: Potency ratio, ratio,of ED50 for antinociceptive effect in intracerebroventricularly dosed ICR-CD1 mouse to ED50 for intrathecally dosed ICR-CD1 mouse by tail flick test; type: functional
[14] = test system: Mus musculus; assay: Induction of aversion in ICR-CD1 mouse at 0.1 to 1 mg/kg, sc by conditioned place preference assay; type: organism-based; set-up: dose 0.1-1 mg/kg, route subcutaneous; conditions: in vivo
How it was run: (§5)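 Two-chamber place conditioning with rod versus mesh floors. Bias was taken in a 20 min free-exploration pretest, and groups were counterbalanced. Drug or vehicle (saline with 1% DMSO) was paired with one chamber and saline with the other, injected sc 20 min before 30 min confinement. Four drug and four saline sessions alternated daily. Tests of 20 min came after the 4th and 8th sessions. Score = change in CS+ time from pretest; Bonferroni t test against vehicle.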

[15] = test system: Mus musculus; assay: Antinociceptive effect in sc dosed ICR-CD1 mouse by tail flick test; type: functional; how it was run: as §3
[16] = test system: Mus musculus; assay: Antinociceptive effect in orally dosed ICR-CD1 mouse by tail flick test; type: functional; conditions: po; how it was run: as §3
[17] = test system: Mus musculus; assay: Physical dependence in ICR-CD1 mouse assessed as induction of jumps over 10 mins period at 2.5 to 10 mg/kg, sc dosed three times daily for 4 days and 10 mg/kg, sc on day 5 followed 3 hrs later by single 10 mg/kg, sc naloxone; type: organism-based; conditions: in vivo
How it was run: (§6)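 Mice received sc drug three times daily for 4 days (2.5−10 mg/kg), then 10 mg/kg on day 5, with sc naloxone 3 h later. Jumps were counted over 10 min. A morphine group served as control.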

[18] = test system: Mus musculus; assay: Physical dependence in ICR-CD1 mouse assessed as induction of jumps over 10 mins period at 2.5 to 10 mg/kg, sc dosed three times daily for 4 days and 10 mg/kg, sc on day 5 followed 3 hrs later by single 50 mg/kg, sc naloxone; type: organism-based; conditions: in vivo; how it was run: as §6
[19] = target: Mu-type opioid receptor (Homo sapiens) (UniProt P35372); assay: Agonist activity at human mu opioid receptor expressed in HEK293 cells assessed as induction of beta-arrestin 2 recruitment incubated for 60 mins by fluorescent microscopy; type: cell-based
How it was run: (§7)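 HEK293 cells were transiently transfected with single or paired opioid receptors, replated on chamber slides after 24 h and left overnight. Ligands in serum-free medium were applied for 60 min at 37 °C. Cells were fixed in 4% paraformaldehyde, then stained with goat anti-β-arrestin2 (1 μg/mL, 4 °C overnight), fluorescent anti-goat secondary (30 min, RT) and DAPI. A brighter membrane on fluorescence microscopy scored as recruitment.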

[20] = test system: Mus musculus; assay: Antinociceptive effect in intrathecally dosed ICR-CD1 mouse co-treated with delta opioid receptor antagonist NTB by tail flick test; type: functional, organism-based
[21] = test system: Mus musculus; assay: Ratio of antinociceptive effect in intrathecally dosed ICR-CD1 mouse in presence of 500 nmol naloxone to antinociceptive effect in intrathecally dosed ICR-CD1 mouse in absence of 500 nmol naloxone; type: functional
[22] = target: T1, Opioid receptors; delta & kappa (Homo sapiens); assay: Agonist activity at human kappa-delta opioid receptor expressed in HEK293 cells assessed as induction of beta-arrestin 2 recruitment incubated for 60 mins by fluorescent microscopy; type: cell-based; how it was run: as §7
[23] = target: Kappa-type opioid receptor (Homo sapiens) (UniProt P41145); assay: Agonist activity at human kappa opioid receptor expressed in HEK293 cells assessed as induction of beta-arrestin 2 recruitment incubated for 60 mins by fluorescent microscopy; type: cell-based; how it was run: as §7
[24] = target: Delta-type opioid receptor (Homo sapiens) (UniProt P41143); assay: Agonist activity at human delta opioid receptor expressed in HEK293 cells assessed as induction of beta-arrestin 2 recruitment incubated for 60 mins by fluorescent microscopy; type: cell-based; how it was run: as §7
[25] = target: T2, Opioid receptors; mu & kappa (Homo sapiens); assay: Agonist activity at human mu-kappa opioid receptor expressed in HEK293 cells assessed as induction of beta-arrestin 2 recruitment incubated for 60 mins by fluorescent microscopy; type: cell-based; how it was run: as §7
[26] = test system: Mus musculus; assay: Antinociceptive effect in sc dosed ICR-CD1 mouse by tail flick test relative to morphine; type: functional
[27] = test system: Mus musculus; assay: Induction of aversion in ICR-CD1 mouse at 0.3 to 10 mg/kg, sc by conditioned place preference assay; type: organism-based; set-up: dose 0.3-10 mg/kg, route subcutaneous; conditions: in vivo; how it was run: as §5
[28] = test system: Mus musculus; assay: Rewarding effect in ICR-CD1 mouse at 0.3 to 10 mg/kg, sc in presence of naloxone by conditioned place preference assay; type: functional, organism-based
[29] = test system: Mus musculus; assay: Antinociceptive effect in intrathecally dosed ICR-CD1 mouse co-treated with mu opioid receptor antagonist beta-FNA by tail flick test; type: functional, organism-based
[30] = test system: Mus musculus; assay: Antinociceptive effect in ICR-CD1 mouse dosed intrathecally twice on day 1 and day 2 followed by injection with same dose on day 3 by tail flick test; type: functional
[31] = test system: Mus musculus; assay: Antinociceptive effect in intrathecally dosed ICR-CD1 mouse co-treated with kappa opioid receptor antagonist norB-NI by tail flick test; type: functional, organism-based
[32] = test system: Mus musculus; assay: Rewarding effect in ICR-CD1 mouse at 0.3 to 10 mg/kg, sc by conditioned place preference assay; type: functional, organism-based; how it was run: as §5

T1 sequence (P41143 whole entry, looked up): as the sequence (P41143 whole entry, looked up) above
T1 sequence (P41145 whole entry, looked up): as the sequence (P41145 whole entry) above

Row | Structure (SMILES) | Activity [1] | Activity [2] | Time [3] [min] | Activity [4] | Activity [5] | MPE [6] [%] | Activity [7] | MPE [8] [%] | Activity [9] | Activity [10] | Activity [11] | ED50 [6] [pmol] | Time [12] [min] | ED50 [8] [pmol] | Ratio ED50 [13] | also measured
1 | O=C(N[C@@H]1CC[C@@]2(O)[C@H]3Cc4ccc(O)c5c4[C@@]2(CCN3CC2CC2)[C@H]1O5)c1cc2ccccc2s1 | Active | Active | 20 | Active | Active | <60 | Active | <60 | Active | – | – | – | – | – | – | –
2 | O=C(N[C@@H]1CC[C@@]2(O)[C@H]3Cc4ccc(O)c5c4[C@@]2(CCN3CC2CC2)[C@H]1O5)c1cc2ccccc2o1 | Active | Active | 10 | Active | Active | – | Active | – | Active | Active | Active | 580.8 | 10 | 191.9 | 3 | –
3 | COC(=O)[C@@H]1C[C@H](OC(C)=O)C(=O)[C@H]2[C@@]1(C)CC[C@H]1C(=O)O[C@H](c3ccoc3)C[C@]21C [SALVINORIN A] | – | – | – | – | – | – | – | – | – | – | – | – | – | – | – | Activity [14]: Toxic
4 | Cn1c(C(=O)N[C@@H]2CC[C@@]3(O)[C@H]4Cc5ccc(O)c6c5[C@@]3(CCN4CC3CC3)[C@H]2O6)cc2ccccc21 | Active | Active | 10 | Active | Active | – | Active | – | Active | Active | Active | 550.4 | 10 | 23.06 | 24 | –
5 | O=C(N[C@@H]1CC[C@@]2(O)[C@H]3Cc4ccc(O)c5c4[C@@]2(CCN3CC2CC2)[C@H]1O5)c1cc2cc(F)ccc2[nH]1 | inactive | – | 10 | – | Active | <60 | – | – | – | inactive | – | – | – | 295 | – | –
6 | O=C(N[C@@H]1CC[C@@]2(O)[C@H]3Cc4ccc(O)c5c4[C@@]2(CCN3CC2CC2)[C@H]1O5)c1ccc2[nH]ccc2c1 | Active | – | 20 | – | – | <60 | – | <60 | Active | – | – | – | – | – | – | –
7 | O=C(N[C@@H]1CC[C@@]2(O)[C@H]3Cc4ccc(O)c5c4[C@@]2(CCN3CC2CC2)[C@H]1O5)c1c[nH]c2ccccc12 | Active | – | 20 | – | – | <60 | – | – | Active | Active | – | – | – | 29.39 | – | –
8 | O=C(N[C@@H]1CC[C@@]2(O)[C@H]3Cc4ccc(O)c5c4[C@@]2(CCN3CC2CC2)[C@H]1O5)c1cc2cc(Cl)ccc2[nH]1 | Active | – | 20 | – | – | <60 | – | <60 | Active | – | – | – | – | – | – | –
9 | CN1CC[C@]23c4c5ccc(O)c4O[C@H]2[C@@H](O)C=C[C@H]3[C@H]1C5 [MORPHINE] | – | – | – | – | – | – | – | – | – | – | – | – | – | – | – | ED50 [15]: 7.8 mg/kg; ED50 [16]: 2.51 mg/kg
10 | O=C(N[C@@H]1CC[C@@]2(O)[C@H]3Cc4ccc(O)c5c4[C@@]2(CCN3CC2CC2)[C@H]1O5)c1cc2ccccc2[nH]1 | Active | Active | 10 | Active | Active | – | Active | – | Active | Active | Active | 1252.2 | 10 | 21.27 | 59 | Activity [17]: Non-toxic; Activity [18]: Non-toxic; Activity [19]: Active; Activity [20]: Active; Ratio [21]: 15; Activity [22]: inactive; Activity [23]: Active; ED50 [15]: 0.97 mg/kg; Activity [24]: Active; Activity [25]: inactive; Ratio ED50 [26]: 9; Activity [27]: Non-toxic; Activity [28]: inactive; Activity [29]: Active; ED50 [16]: 9.08 mg/kg; ED50 [30]: 29.47 pmol; Activity [31]: Active; Activity [32]: Dose-dependent effect
